Published values pooled from the literature.
Target: Protein kinase C iota type (PRKCI, Homo sapiens, UniProt P41743)
One construct used (P41743 1-596): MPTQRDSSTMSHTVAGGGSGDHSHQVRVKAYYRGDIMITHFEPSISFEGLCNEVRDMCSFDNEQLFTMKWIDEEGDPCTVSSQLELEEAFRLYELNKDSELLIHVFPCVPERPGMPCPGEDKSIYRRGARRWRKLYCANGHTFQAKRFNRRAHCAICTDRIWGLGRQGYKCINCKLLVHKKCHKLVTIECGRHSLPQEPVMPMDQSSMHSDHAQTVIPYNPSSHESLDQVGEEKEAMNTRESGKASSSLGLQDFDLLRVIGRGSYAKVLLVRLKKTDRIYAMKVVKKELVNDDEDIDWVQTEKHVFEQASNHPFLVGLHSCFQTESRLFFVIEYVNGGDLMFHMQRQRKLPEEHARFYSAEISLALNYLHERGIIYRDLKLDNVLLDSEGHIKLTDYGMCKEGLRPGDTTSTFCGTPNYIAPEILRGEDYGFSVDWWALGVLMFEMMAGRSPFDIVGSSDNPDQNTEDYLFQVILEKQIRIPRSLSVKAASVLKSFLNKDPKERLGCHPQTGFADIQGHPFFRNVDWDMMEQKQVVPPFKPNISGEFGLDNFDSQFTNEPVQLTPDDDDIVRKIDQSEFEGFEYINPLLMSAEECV

COc1ncccc1-c1cnn2ccc(N3CCN(C(=O)OC(C)C)CC3)nc12 — remaining binding (binding, competition with immobilised ligand; 1 µM): 90%
COCc1c(-c2cc3cc(C)cc(OC)c3s2)c2c(N)ncnn2c1CN1CCNC(=O)C1 — inhibition (cell-free assay, competition with immobilised ligand; 1 µM): 80%
Cn1cncc1[C@](O)(COc1ccc(C#N)cc1-c1ccc(OC(F)(F)F)cc1)c1ccc(C#N)cc1 — remaining binding (cell-free assay, competition with immobilised ligand; 1 µM): 100%
Cn1cc(-c2cc(F)cc(N3CCn4c(cc5c4CCCC5)C3=O)c2CO)cc(Nc2ccc(N3CCN(C4COC4)CC3)cn2)c1=O — inhibition (enzyme activity, inhibitor; 0.1 µM): -3%
O=c1[nH]c2ccccc2n1C1CCN(Cc2ccc(-c3[nH]c4cc5ncnc5cc4nc3-c3ccccc3)cc2)CC1 — remaining signal (cell-free assay; 0.5 µM): 97%
Cn1cc(-c2cccc(N3CCc4c(sc5c4CC(C)(C)C5)C3=O)c2CO)cc(Nc2ccncn2)c1=O — inhibition (enzyme activity, inhibitor; 1 µM): 6%
CC(C)(C)c1cc(C=C(C#N)C#N)cc(Br)c1O — remaining activity (enzyme activity, inhibitor; 0.5 µM): 100%
COc1cc(Nc2ncc(F)c(Nc3ccc4c(n3)NC(=O)C(C)(C)O4)n2)cc(OC)c1OC — inhibition (binding; 10 µM): 35%
